Test results reported in PMC9260726 (ACS Infectious Diseases, 2022).

Columns and labels:
[1] = test system: VSV-G protein pseudotyped particles; type: cell-based, vesicular stomatitis virus
[2] = test system: SARS-CoV-1 S pseudotyped particles; type: cell-based
[3] = test system: SARS-CoV-2 S pseudotyped particles; type: cell-based
Vero CCL81 cells = conditions: 1 μM, 18 h
[4] = test system: SARS-CoV-2 nucleoprotein and spike protein; type: cell-based
[5] = test system: SARS-CoV-2 BetaCoV/Germany/BavPat1/2020; type: cell-based
[6] = test system: human pneumocyte-like cells; assay: Pneumocyte-like cell MTT viability assay; type: cell-based; conditions: 10 μM, 48 h, uninfected
Outline: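 Human pneumocyte-like cells derived from H9 embryonic stem cells, used on day nine of differentiation. An uninfected duplicate set received the same drug concentrations as the antiviral set. After 48 h at 37 °C, viability was read by MTT assay. Viability was expressed as a percentage of the DMSO control, in triplicate.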

[7] = test system: SARS-CoV-2 BetaCoV/Germany/BavPat1/2020; type: cell-based; remark: listed apart in the source
ACE2 = ACE2 immunoblot analysis in Vero E6; type: cell-based, monkey; conditions: Vero E6, after 24 h
[8] = test system: SARS-CoV-2 negative-stranded viral RNA; assay: In vitro transcribed viral RNA replication assay, negative-stranded RNA RT-qPCR; type: cell-based
Vero E6 = conditions: Vero E6, conditions of the antiviral assay, 16 h
SARS-CoV-2 USA-WA1/2020 = type: cell-based
HeLa-hACE2 = conditions: HeLa-hACE2, conditions of the antiviral assay, 16 h
[9] = test system: SARS-CoV-2 BetaCoV/Germany/BavPat1/2020; assay: Time-of-addition assay in Vero CCL81, plaque assay; type: cell-based
SARS-CoV-2 dsRNA = type: cell-based
[10] = test system: ocular angiogenic disease models; conditions: 0.25 mg/kg; cited from earlier work
SARS-CoV-2 = conditions: COVID-19 patients; cited from earlier work
[11] = test system: SARS-CoV-2 BetaCoV/Germany/BavPat1/2020; type: cell-based; conditions: effect only at 10 μM, less potent than Apra S4

## Cc1cccc(/C=N/Nc2cc(N3CCOCC3)nc(OCCc3ccccn3)n2)c1 [Apilimod, apilimod, reference compound]
[1]
  VSV-G-mediated entry: None of the compounds impacted
[2]
  viral entry of SARS-CoV-1 S pseudotyped particles (luciferase): inhibited viral entry
Vero E6 cells
  cytotoxic effect (WST-8): No cytotoxic effect was observed
[3]
  viral entry of SARS-CoV-2 S pseudotyped particles (luciferase): inhibited viral entry

## CC[C@H](C)[C@H]1C(=O)N2CCC[C@H]2C(=O)O[C@H](C(C)(C)C)C[C@@H](C)C[C@H](O)[C@H](C)C2=N[C@@H](CCC(=O)N[C@@H](Cc3ccc(OC)cc3)C(=O)N(C)[C@@H](C)C(=O)N1C)CS2 [Apra S4, apratoxin S4]
Vero CCL81 cells
  cytotoxic effects (CellTiter-Glo): not due to cytotoxic effects
[4]
  nucleoprotein signal intensity in infected cells: increased
  number of infected cells (N or S positive): significantly reduced number of infected cells
  spike protein staining intensity in infected cells: significantly reduced
  viral protein expression at the cell surface (nucleoprotein and spike): inhibitory effect of Apra S4 was even more pronounced
[1]
  VSV-G-mediated entry: None of the compounds impacted
[2]
  viral entry of SARS-CoV-1 S pseudotyped particles (luciferase): slightly enhanced infection
[5]
  reduction in infectious virus titers in the supernatant: more than 100 fold
[6]
  cytotoxicity in pneumocyte-like cells: No cytotoxicity
[7]
  SARS-CoV-2 multicycle growth: strongly reduced
[7]; […], below limit of detection
  virus titers: < 100 PFU/mL
ACE2
  concentration giving decreased ACE2 protein levels: ≥ 1 µM
Vero E6 cells
  cytotoxic effect (WST-8): No cytotoxic effect was observed
[8]
  negative-strand viral RNA: reduced the negative-strand RNA
Vero E6
  cytotoxicity: Cytotoxicity was not observed
SARS-CoV-2 USA-WA1/2020
  viral replication in human pneumocyte-like cells: significantly decreased viral replication
HeLa-hACE2
  cytotoxicity: Cytotoxicity was not observed
[9]
  antiviral activity by time of addition: did not lose its antiviral activity even if added 2 h after infection
SARS-CoV-2 dsRNA
  dsRNA intermediates in infected cells: strongly reduced
[3]
  viral entry of SARS-CoV-2 S pseudotyped particles (luciferase): slightly enhanced infection
[10]
  efficacy in ocular angiogenic disease models in vivo: exquisite efficacy
  toxicity in ocular angiogenic disease models in vivo: without toxicity or histological abnormalities

## CCC(CC)COC(=O)[C@H](C)N[P@](=O)(OC[C@H]1O[C@@](C#N)(c2ccc3c(N)ncnn23)[C@H](O)[C@@H]1O)Oc1ccccc1 [remdesivir, reference compound]
[6]
  cytotoxicity in pneumocyte-like cells: No cytotoxicity
[7]
  SARS-CoV-2 multicycle growth: less potent

## CC(C)C(=O)OC[C@H]1O[C@@H](n2ccc(NO)nc2=O)[C@H](O)[C@@H]1O [molnupiravir]
SARS-CoV-2
  reduction of the rate of hospitalizations and death: 30%

## CC1(C)C(N(O)C(=O)Nc2ccc(Cl)cc2)N(c2ccc(Cl)cc2)C(=O)N1CC(=O)N/N=C/C=C/c1ccc([N+](=O)[O-])o1 (stereo not drawn) [Eeyarestatin I, eeyarestatin I]
[11]
  SARS-CoV-2 growth: inhibited SARS-CoV-2 in a dose-dependent manner
